Assay results: ChEMBL document CHEMBL1629465, “Efficient synthesis of novel 1,2,4-triazole fused acyclic and 21-28 membered macrocyclic and/or lariat macrocyclic oxaazathia crown compounds with potential antimicrobial activity” (2010)
In brackets after ≈: the same amount, converted by molar mass.

Tests used:
Format in all cases: functional
[1] = system: Aspergillus fumigatus; assay: Antimicrobial activity against Aspergillus fumigatus RCMB 002008 at 1 mg/ml by agar diffusion technique; conditions: read-out: DIZ
Method in brief: (§1)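 Agar well diffusion. Test compounds and reference standard drugs were diluted to 5.0, 2.5 and 1.0 mg/mL and applied to 0.6 cm wells. Inhibition zone beyond the control was scored as 0 (no inhibition), + (0.1–0.5 cm), ++ (0.6–1.0 cm) or +++ (1.0–1.5 cm).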

[2] = system: Syncephalastrum racemosum; assay: Antimicrobial activity against Syncephalastrum racemosum RCMB 016001 at 1 mg/ml by agar diffusion technique; conditions: read-out: DIZ; method in brief: as §1
[3] = system: Pseudomonas aeruginosa; assay: Antimicrobial activity against Pseudomonas aeruginosa RCMB 102002 at 2.5 mg/ml by agar diffusion technique; conditions: read-out: DIZ; method in brief: as §1
[4] = system: Penicillium italicum; assay: Antimicrobial activity against Penicillium italicum RCMB 001018 by twofold serial dilution method
Method in brief: (§2)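 MIC was determined by further twofold serial dilution across twelve levels, from 1000 down to 0.49. Strains were the same bacterial, yeast and fungal RCMB isolates used in the diffusion screen.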

[5] = system: Candida albicans; assay: Antimicrobial activity against Candida albicans RCMB 005003 at 2.5 mg/ml by agar diffusion technique; conditions: read-out: DIZ; method in brief: as §1
[6] = system: Candida albicans; assay: Antimicrobial activity against Candida albicans RCMB 005003 at 1 mg/ml by agar diffusion technique; conditions: read-out: DIZ; method in brief: as §1
[7] = system: Penicillium italicum; assay: Antimicrobial activity against Penicillium italicum RCMB 001018 at 2.5 mg/ml by agar diffusion technique; conditions: read-out: DIZ; method in brief: as §1
[8] = system: Syncephalastrum racemosum; assay: Antimicrobial activity against Syncephalastrum racemosum RCMB 016001 at 2.5 mg/ml by agar diffusion technique; conditions: read-out: DIZ; method in brief: as §1
[9] = system: Bacillus subtilis; assay: Antimicrobial activity against Bacillus subtilis RCMB 101001 by twofold serial dilution method; method in brief: as §2
[10] = system: Syncephalastrum racemosum; assay: Antimicrobial activity against Syncephalastrum racemosum RCMB 016001 by twofold serial dilution method; method in brief: as §2
[11] = system: Staphylococcus aureus; assay: Antimicrobial activity against Staphylococcus aureus RCMB 106001 at 2.5 mg/ml by agar diffusion technique; conditions: read-out: DIZ; method in brief: as §1
[12] = system: Pseudomonas aeruginosa; assay: Antimicrobial activity against Pseudomonas aeruginosa RCMB 102002 at 5 mg/ml by agar diffusion technique; conditions: read-out: DIZ; method in brief: as §1
[13] = system: Aspergillus fumigatus; assay: Antimicrobial activity against Aspergillus fumigatus RCMB 002008 at 2.5 mg/ml by agar diffusion technique; conditions: read-out: DIZ; method in brief: as §1
[14] = system: Staphylococcus aureus; assay: Antimicrobial activity against Staphylococcus aureus RCMB 106001 at 1 mg/ml by agar diffusion technique; conditions: read-out: DIZ; method in brief: as §1
[15] = system: Bacillus subtilis; assay: Antimicrobial activity against Bacillus subtilis RCMB 101001 at 1 mg/ml by agar diffusion technique; conditions: read-out: DIZ; method in brief: as §1
[16] = system: Penicillium italicum; assay: Antimicrobial activity against Penicillium italicum RCMB 001018 at 1 mg/ml by agar diffusion technique; conditions: read-out: DIZ; method in brief: as §1
[17] = system: Candida albicans; assay: Antimicrobial activity against Candida albicans RCMB 005003 at 5 mg/ml by agar diffusion technique; conditions: read-out: DIZ; method in brief: as §1
[18] = system: Escherichia coli; assay: Antimicrobial activity against Escherichia coli RCMB 103001 at 1 mg/ml by agar diffusion technique; conditions: read-out: DIZ; method in brief: as §1
[19] = system: Escherichia coli; assay: Antimicrobial activity against Escherichia coli RCMB 103001 at 2.5 mg/ml by agar diffusion technique; conditions: read-out: DIZ; method in brief: as §1
[20] = system: Bacillus subtilis; assay: Antimicrobial activity against Bacillus subtilis RCMB 101001 at 2.5 mg/ml by agar diffusion technique; conditions: read-out: DIZ; method in brief: as §1
[21] = system: Aspergillus fumigatus; assay: Antimicrobial activity against Aspergillus fumigatus RCMB 002008 by twofold serial dilution method; method in brief: as §2
[22] = system: Escherichia coli; assay: Antimicrobial activity against Escherichia coli RCMB 103001 by twofold serial dilution method; method in brief: as §2
[23] = system: Pseudomonas aeruginosa; assay: Antimicrobial activity against Pseudomonas aeruginosa RCMB 102002 at 1 mg/ml by agar diffusion technique; conditions: read-out: DIZ; method in brief: as §1
[24] = system: Staphylococcus aureus; assay: Antimicrobial activity against Staphylococcus aureus RCMB 106001 at 5 mg/ml by agar diffusion technique; conditions: read-out: DIZ; method in brief: as §1
[25] = system: Syncephalastrum racemosum; assay: Antimicrobial activity against Syncephalastrum racemosum RCMB 016001 at 5 mg/ml by agar diffusion technique; conditions: read-out: DIZ; method in brief: as §1
[26] = system: Aspergillus fumigatus; assay: Antimicrobial activity against Aspergillus fumigatus RCMB 002008 at 5 mg/ml by agar diffusion technique; conditions: read-out: DIZ; method in brief: as §1
[27] = system: Candida albicans; assay: Antimicrobial activity against Candida albicans RCMB 005003 by twofold serial dilution method; method in brief: as §2
[28] = system: Bacillus subtilis; assay: Antimicrobial activity against Bacillus subtilis RCMB 101001 at 5 mg/ml by agar diffusion technique; conditions: read-out: DIZ; method in brief: as §1
[29] = system: Pseudomonas aeruginosa; assay: Antimicrobial activity against Pseudomonas aeruginosa RCMB 102002 by twofold serial dilution method; method in brief: as §2
[30] = system: Staphylococcus aureus; assay: Antimicrobial activity against Staphylococcus aureus RCMB 106001 by twofold serial dilution method; method in brief: as §2
[31] = Escherichia coli, RCMB 103001, read-out: MIC

Row | MIC [22, 31] | SMILES | zone of inhibition at 1000 µg/mL [1] | zone of inhibition at 1000 µg/mL [2] | zone of inhibition at 2500 µg/mL [3] | zone of inhibition at 2500 µg/mL [5] | zone of inhibition at 1000 µg/mL [6] | zone of inhibition at 2500 µg/mL [7] | zone of inhibition at 2500 µg/mL [8] | zone of inhibition at 2500 µg/mL [11] | zone of inhibition at 2500 µg/mL [13] | zone of inhibition at 1000 µg/mL [14] | zone of inhibition at 1000 µg/mL [15] | zone of inhibition at 1000 µg/mL [16] | zone of inhibition at 1000 µg/mL [18] | zone of inhibition at 2500 µg/mL [19] | zone of inhibition at 2500 µg/mL [20] | zone of inhibition at 1000 µg/mL [23] | also measured
1 | 250 µg/mL (≈ 384 µM) | OC(COc1ccccc1/C=N\n1c(-c2cccnc2)n[nH]c1=S)COc1ccccc1/C=N\n1c(-c2cccnc2)n[nH]c1=S | 0 mm | 0 mm | 0 mm | 0 mm | 0 mm | 6 mm | 1 mm | 0 mm | 0 mm | 0 mm | 1 mm | 6 mm | 0 mm | 1 mm | 1 mm | 0 mm | MIC [4]: 250 µg/mL (≈ 384 µM); MIC [9]: 250 µg/mL (≈ 384 µM); MIC ([9]; Bacillus subtilis, RCMB 101001, read-out: MIC): 250 µg/mL (≈ 384 µM); MIC [10]: 250 µg/mL (≈ 384 µM); MIC ([10]; Syncephalastrum racemosum, RCMB 016001, read-out: MIC): 250 µg/mL (≈ 384 µM); zone of inhibition at 5000 µg/mL [12]: 0 mm; zone of inhibition at 5000 µg/mL [17]: 0 mm; MIC [21]: 250 µg/mL (≈ 384 µM); MIC ([21]; Aspergillus fumigatus, RCMB 002008, read-out: MIC): 250 µg/mL (≈ 384 µM); MIC [22]: 250 µg/mL (≈ 384 µM); zone of inhibition at 5000 µg/mL [24]: 0 mm
2 | 250 µg/mL (≈ 356 µM) | C1=N\n2c(nnc2-c2cccnc2)SCCCCSc2nnc(-c3cccnc3)n2/N=C\c2ccccc2OCCCCOc2ccccc2/1 | 0 mm | 0 mm | 0 mm | 1 mm | 0 mm | 0 mm | 0 mm | 1 mm | 0 mm | 1 mm | 0 mm | 0 mm | 1 mm | 1 mm | 0 mm | 0 mm | zone of inhibition at 5000 µg/mL [25]: 0 mm; zone of inhibition at 5000 µg/mL [26]: 0 mm; MIC [27]: 250 µg/mL (≈ 356 µM); MIC ([27]; Candida albicans, RCMB 005003, read-out: MIC): 250 µg/mL (≈ 356 µM); zone of inhibition at 5000 µg/mL [28]: 0 mm; MIC [29]: 250 µg/mL (≈ 356 µM); MIC ([29]; Pseudomonas aeruginosa, RCMB 102002, read-out: MIC): 250 µg/mL (≈ 356 µM); MIC [30]: 250 µg/mL (≈ 356 µM); MIC ([30]; Staphylococcus aureus, RCMB 106001, read-out: MIC): 250 µg/mL (≈ 356 µM)
